Drawing on ChEMBL document CHEMBL4513216, “Probing the Open Global Health Chemical Diversity Library for Multistage-Active Starting Points for Next-Generation Antimalarials” (ACS Infect Dis, 2020), this text covers cytotoxicity for 40 compounds.

The nature of this series: Toxicity liver stage against HepG2, at 10uM. The settings on record: human, HepG2-A16-CD81EGFP cells; read-out: INHIBITION
In kind it is cell-based. More on the design: test concentration 10 uM, cell line HepG2-A16-CD81EGFP. The method in brief: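 Uninfected HepG2-A16-CD81EGFP cells, 3 × 10^3 per well, 1536-well, plated on prespotted compound at 10 μM final, parasite-free screening media added to match infected plates; puromycin 10 μM positive, DMSO 0.5% negative; run in parallel with 48 h PbLuc assay at 37 °C, 5% CO2; viability by CellTiter-Glo luminescence, normalized to controls.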

In the case of `CO[C@@H]1CC[C@H]2[C@H]1OCCN2CC1CC1`, the cytotoxicity at 10 µM stood at 11.4%.

As for `CCOC(=O)N1CCC(OC)c2ccccc2N(C)C(=O)C1` (stereo not given), the cytotoxicity at 10 µM worked out at 7.58%.

As for `CCOCCC(=O)N1CCCC(c2ncc[nH]2)C1` (stereo not given), the cytotoxicity at 10 µM is -9.43%.

Regarding `COc1ccc(CNC2CCCN(Cc3noc(C)n3)C2)cc1F` (stereo not given), the cytotoxicity at 10 µM is -12.5%.

Turning to `OCCc1cn(CC2CCCN(Cc3nccs3)C2)nn1` (stereo not given), the cytotoxicity at 10 µM is -6.51%.

Turning to `Cn1c(=O)[nH]c(=O)c2c1nc1n2CC(c2ccc(Br)cc2)O1` (stereo not given), the cytotoxicity at 10 µM is -1.41%.

Turning to `CCOCCCNC(=O)c1cc(C)nc(N2CCCC2)n1`, the cytotoxicity at 10 µM came to 1.11%.

Turning to `COc1ccc2c(c1)CCCN2C(=O)CNCC1CN(C)CCO1` (stereo not given), the cytotoxicity at 10 µM amounted to 4.78%.

Take `COc1ccc(NCCC(=O)NCc2cccnc2N(C)C)cc1`: the cytotoxicity at 10 µM is -2.06%.

With `O=C(O)C1(Cc2ccc(-c3cccs3)cc2)CCNC1` (stereo not given), the cytotoxicity at 10 µM was -0.74%.

Consider `Cc1cnc(CN(C)C2CCCN(c3cccnn3)C2)cn1` (stereo not given), for which the cytotoxicity at 10 µM amounted to 10.4%.

As for `COCCN1CCN(C(=O)c2ccc(C)cc2OC)[C@H]2CS(=O)(=O)C[C@H]21`, the cytotoxicity at 10 µM was -3.81%.

On to `CN1CCC(c2nnc(CN3CCCC3)n2C2CC2)CC1`, for which the cytotoxicity at 10 µM is -11.4%.

As for `COCCC(=O)N1CCC2(CCCN2Cc2cccc(Cl)c2)C1` (stereo not given), the cytotoxicity at 10 µM stood at 10.6%.

Take `Cc1ccccc1N1CCCN(C(=O)c2nn(C)cc2Cl)CC1`: the cytotoxicity at 10 µM is -4.78%.

As to `CN(C)c1cc(CNC(=O)CC2CCCCC2)ccn1`, the cytotoxicity at 10 µM came out at 9.24%.

For the compound `Cc1cc(C)n(CC(=O)N2CCC(c3ccn4nccc4n3)CC2)n1`, the cytotoxicity at 10 µM is -0.0825%.

As for `Cc1ccc(NC(=O)NCCn2cnc(C)c(C)c2=O)cc1F`, the cytotoxicity at 10 µM was determined as 3.22%.

Turning to `Oc1nc(N2CCCC2)nc2c1CCN(Cc1cccnc1)CC2`, the cytotoxicity at 10 µM was -7.25%.

For `Cc1ccc(C)c2c(O)cc(CN3CCC(=O)NCC3C)nc12` (stereo not given), the cytotoxicity at 10 µM stood at 2.11%.

With `CS(=O)(=O)NCC1CCCN(C(=O)c2ccc3c(c2)CCC3)C1` (stereo not given), the cytotoxicity at 10 µM was -5.52%.

For the compound `CNC(=O)NC(C)c1c(F)cccc1Cl` (stereo not given), the cytotoxicity at 10 µM was -6.2%.

Regarding `Cc1ccc(C(=O)N2C[C@H]3CC[C@@H](C2)N(Cc2ccccc2)C3)cn1`, the cytotoxicity at 10 µM was -140%.

For the compound `O=C(NCc1ccco1)Nc1ccc2nc(N3CCOCC3)oc2c1`, the cytotoxicity at 10 µM was 4.17%.

As to `Cc1cc(C(=O)N(C)CCCn2cccn2)nc(N)n1`, the cytotoxicity at 10 µM is -7.04%.

Turning to `O=C(NCc1ccnc(OCC2CC2)c1)C1COc2ccccc2O1` (stereo not given), the cytotoxicity at 10 µM was -3.88%.

Regarding `CN(C)c1cncc(C2CCN(CC(N)=O)CC2)n1`, the cytotoxicity at 10 µM amounted to 3.07%.

For `CCC(C(=O)NCc1ccccn1)N(c1cccc(C)c1)S(C)(=O)=O` (stereo not given), the cytotoxicity at 10 µM is 0.383%.

With `CC(=O)N(C)Cc1cccc(NC(=O)c2cnn(C)c2C)c1`, the cytotoxicity at 10 µM is 3.5%.

For the compound `CC(C)[C@@H]1CN(C(=O)CN(C)Cc2ccccc2)C[C@H]1C(=O)O`, the cytotoxicity at 10 µM is -3.99%.

`Cc1ccc(CN2CCC3(CC2)C(=O)N(CC(C)C)CCN3C)s1`: the cytotoxicity at 10 µM was -3.63%.

As for `CCc1noc(C)c1C(=O)NCc1ccccn1`, the cytotoxicity at 10 µM was -1%.

For the compound `CN(Cc1nc(C2CC2)no1)C(=O)c1cccc(CC2CCNCC2)c1`, the cytotoxicity at 10 µM was 2.74%.

Take `CC1CCc2sc(C(=O)Nc3cnn(C)c3)cc2C1` (stereo not given): the cytotoxicity at 10 µM turned out to be 9.48%.

With `Cc1cnc(C(=O)N2CCCC(n3ccnc3C)C2)cn1` (stereo not given), the cytotoxicity at 10 µM was -10.8%.

`CC(C)c1noc(CCC(=O)NCC(c2ccco2)N2CCCC2)n1` (stereo not given): the cytotoxicity at 10 µM was -9.71%.

With `CCN(C)c1ccc(CNS(=O)(=O)C2CCOCC2)cc1F`, the cytotoxicity at 10 µM was 10.3%.

Take `CCCn1cc(-c2cc(-c3c[nH]cn3)c(C#N)c(N)n2)c(C)n1`: the cytotoxicity at 10 µM is 10.3%.

Take `Cc1c(C(=O)NCCCS(C)(=O)=O)cccc1-c1ccccn1`: the cytotoxicity at 10 µM worked out at 4.83%.

As for `CCn1cc(-c2cc(C(F)F)n3nc(CCC(=O)O)nc3n2)cn1`, the cytotoxicity at 10 µM was -2.78%.
